Measurements as given in ChEMBL document CHEMBL4831535, “Reducing the Toxicity of Designer Aminoglycosides as Nonsense Mutation Readthrough Agents for Therapeutic Targets” (ACS Med Chem Lett, 2021).
Calls of active or inactive are those of the source. No cut-off for these calls is given here.

What was measured:
Type in all cases: cell-based
[1] = system: Premature termination codon; test: Induction of read through activity at TP53 R213X mutant premature termination codon in human DMS-114 cells assessed as increase in production of full length p53 at 125 ug/ml measured after 48 hrs by capillary electrophoresis western analysis; conditions: dose 125.0 µg/ml
Method in brief: (§1)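 DMS-114 cells exposed to a range of concentrations for 48 h. Full-length and truncated p53 measured by capillary electrophoresis western analysis, with vinculin as loading control. Full-length p53 expressed as a normalized percent amount.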

Fibroblast [2] = test: Cytotoxicity against human fibroblast assessed as reduction in cell viability at up to 0.5 mg/ml measured after 48 hrs by fluorescent live-cell promega ApoLive-glo multiplex assay
Method in brief: (§2)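 Wild-type fibroblasts exposed to a range of concentrations for 48 h. Cell viability read out with the ApoLive-Glo Multiplex Assay.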

DMS-114 [3] = test: Cytotoxicity against human DMS-114 cells assessed as reduction in cell viability at up tp 500 ug/ml; conditions: dose 500 µg/ml
[4] = system: Premature termination codon; test: Induction of read through activity at TP53 R213X mutant premature termination codon in human DMS-114 cells assessed as increase in production of full length p53 at 500 ug/ml measured after 48 hrs by capillary electrophoresis western analysis relative to control; conditions: dose 500.0 µg/ml; method in brief: as §1
[5] = system: Premature termination codon; test: Induction of read through activity at TP53 R213X mutant premature termination codon in human DMS-114 cells assessed as increase in production of full length p53 at up to 500 ug/ml measured after 48 hrs by capillary electrophoresis western analysis; conditions: dose microg/ml <=500, time 48.0 hrs; method in brief: as §1
[6] = system: Premature termination codon; test: Induction of read through activity at TP53 R213X mutant premature termination codon in human DMS-114 cells assessed as increase in production of full length p53 at 31 to 250 ug/ml measured after 48 hrs by capillary electrophoresis western analysis; conditions: dose 31-250 µg/ml; method in brief: as §1
Fibroblast [7] = test: Cytotoxicity against human fibroblast assessed as reduction in cell viability at 1 mg/ml measured after 48 hrs by fluorescent live-cell promega ApoLive-glo multiplex assay relative to control; method in brief: as §2
[8] = system: Premature termination codon; test: Induction of read through activity at TP53 R213X mutant premature termination codon in human DMS-114 cells assessed as expression of full length p53 levels at 62 ug/ml measured after 48 hrs by capillary electrophoresis western analysis; conditions: dose 62.0 µg/ml; method in brief: as §1
DMS-114 [9] = test: Cytotoxicity against human DMS-114 cells assessed as reduction in cell viability at 125 ug/ml; conditions: dose 125 µg/ml
DMS-114 [10] = test: Cytotoxicity against human DMS-114 cells assessed as reduction in cell viability at up to 62 ug/ml; conditions: dose <=62 µg/ml

C[C@H](N)[C@H]1O[C@@H](O[C@@H]2[C@@H](O)[C@H](N)C[C@H](N)[C@H]2O[C@H]2O[C@H]([C@@H](C)O)[C@@H](O)[C@H](O)[C@H]2O)[C@H](O)[C@@H]1O
Activity [1]: Active | Activity (Fibroblast [2]): Non-Toxic | Activity (DMS-114 [3]): Non-Toxic | Activity [4]: 18%

C[C@H](N)[C@H]1O[C@@H](O[C@@H]2[C@@H](O)[C@H](N)C[C@H](N)[C@H]2O[C@H]2O[C@H]([C@H](C)O)[C@@H](O)[C@H](O)[C@H]2O)[C@H](O)[C@@H]1O
Activity (DMS-114 [3]): Non-Toxic | Activity [5]: inactive

C[C@H](N)[C@H]1O[C@@H](O[C@@H]2[C@@H](O)[C@H](N)C[C@H](N)[C@H]2O[C@H]2O[C@H]([C@H](O)CO)[C@@H](O)[C@H](O)[C@H]2O)[C@H](O)[C@@H]1O
Activity (Fibroblast [2]): Non-Toxic | Activity [6]: Active | Activity (Fibroblast [7]): 15% | Activity (DMS-114 [3]): Non-Toxic

C[C@H](N)[C@H]1O[C@@H](O[C@@H]2[C@@H](O)[C@H](N)C[C@H](N)[C@H]2O[C@H]2O[C@H]([C@@H](C)N)[C@@H](O)[C@H](O)[C@H]2O)[C@H](O)[C@@H]1O
Activity [5]: inactive

C[C@H](N)[C@H]1O[C@@H](O[C@@H]2[C@@H](O)[C@H](N)C[C@H](N)[C@@H]2O[C@H]2O[C@H]([C@@H](C)O)[C@@H](O)[C@H](O)[C@H]2N)[C@H](O)[C@@H]1O
Activity [8]: Active | Activity (Fibroblast [7]): 50% | Activity (DMS-114 [9]): Toxic | Activity (DMS-114 [10]): Non-Toxic
